A short description of the assay: Antitumor activity against human […] cells at 10 uM after 48 hrs by sulforhodamine B assay relative to control. The assay is classed as functional. A digest of the protocol:
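NCI panel lines were grown in RPMI-1640 with 5% FBS and 2 mM L-glutamine and seeded at 5000–40,000 cells/well according to doubling time. After 24 h at 37 °C, 5% CO2, one dose from a DMSO stock was added for 48 h. Cells were TCA-fixed (10% final adherent, 16% suspension), SRB-stained and read at 515 nm. Percent growth is relative to untreated control.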
Background: Sulforhodamine B stains cellular protein and so reports cell mass.
For `[3H]N1C(=O)[C@@]2(c3ccccc31)N(C)C[C@@H](c1cccs1)[C@@]21Cc2ccccc2C1=O`, the inhibition – broadly, the drop in the measured response relative to a control, in per cent – at 10 µM stood at 10.9%.
The value for `COc1ccc(Nc2nc(-c3ccccc3)cc(-c3ccc(Cl)cc3)c2C(=O)Nc2ccc(C)cc2)cc1` was 79%.
The value for `CN1C/C(=C\c2cccs2)C(=O)[C@@]2(C1)[C@H](c1cccs1)CN(C)[C@]21C(=O)N(C)c2ccccc21` was 89.4%; that for `Nc1nc(-c2ccccc2)cc(-c2ccc(Cl)cc2)c1C(=O)Nc1ccccc1` was 46%; that for `Cc1ccc(NC(=O)c2c(-c3ccc(Cl)cc3)cc(-c3ccccc3)nc2Nc2ccc(Cl)cc2)cc1` was 58%.
The figure for `O=C(Nc1ccccc1)c1c(-c2ccc(Cl)cc2)cc(-c2ccccc2)nc1N1CCCCC1` is 13%.
For `O=C(Nc1ccccc1)c1c(-c2ccc(Cl)cc2)cc(-c2ccccc2)nc1Nc1ccccc1`, the inhibition at 10 µM stood at 15%.
The figure for `[3H]C([3H])([3H])N1C(=O)[C@@]2(c3ccccc31)N(C)C[C@@H](c1ccc(Cl)cc1)[C@@]21Cc2ccccc2C1=O` is 86.6%; for `CN1C/C(=C\c2ccc(Cl)cc2)C(=O)[C@@]2(C1)[C@H](c1ccc(Cl)cc1)CN(C)[C@]21C(=O)N(C)c2ccccc21` it is 62%; for `O=C1c2ccccc2SCC[C@@]12[C@H](c1ccc(Cl)cc1)C(c1ccccc1)=NN2c1cccc(Cl)c1` it is 33.2%.
The value for `COc1ccc(-c2c3c([nH]c(=S)c2C#N)-c2ccccc2SCC3)cc1` was 0.96%; that for `COc1ccc([C@@H]2C(c3ccccc3)=NN(c3cccc(Cl)c3)[C@]23CCSc2ccccc2C3=O)cc1` was 34.3%; that for `O=C(Nc1ccc(Cl)c(Cl)c1)Nc1ccccc1SCCCSc1ccccc1NC(=O)Nc1ccc(Cl)c(Cl)c1` was 108%.
The figure for `O=C(Nc1ccccc1)c1c(-c2ccc(Cl)cc2)cc(-c2ccccc2)nc1Nc1ccc(Cl)cc1` is 53%.
Turning to `Cc1ccc(NC(=O)c2c(-c3ccc(Cl)cc3)cc(-c3ccccc3)nc2N2CCOCC2)cc1`, the inhibition at 10 µM amounted to 39%.
The value for `CCn1c(S)n[n+]2c(N)c(C#N)c(-c3ccc(N4CCOCC4)cc3)c(C#N)c12` was 24.9%.
The figure for `O=C(Nc1ccccc1)c1c(-c2ccc(Cl)cc2)cc(-c2ccccc2)nc1N1CCOCC1` is 51%; for `CN1C/C(=C\c2ccc(Cl)cc2)C(=O)[C@@]2(C1)[C@H](c1ccc(Cl)cc1)CN(C)[C@]21C(=O)Nc2ccccc21` it is 61.5%.
In the case of `[3H]C([3H])([3H])N1C(=O)[C@@]2(c3ccccc31)N(C)C[C@@H](c1cccs1)[C@@]21Cc2ccccc2C1=O`, the inhibition at 10 µM was found to be 12.1%.
The value for `COc1nc(-c2cccs2)cc2c1c(=O)oc1ccccc12` was 9.11%.
The figure for `CN1CCN(C(=O)/C(=C/c2ccccc2OCCOc2ccccc2/C=C(\NC(=O)c2ccccc2)C(=O)N2CCN(C)CC2)NC(=O)c2ccccc2)CC1` is 14.7%; for `Cc1ccc(NC(=O)c2c(-c3ccc(Cl)cc3)cc(-c3ccccc3)nc2N)cc1` it is 71%; for `[3H]C([3H])([3H])N1C(=O)[C@@]2(c3ccccc31)N(C)C[C@@H](c1ccc(OC)cc1)[C@@]21Cc2ccccc2C1=O` it is 82.3%.
The figure for `O=C(N/C(=C\c1ccccc1OCCOc1ccccc1/C=C(\NC(=O)c1ccccc1)C(=O)N1CCCCC1)C(=O)N1CCCCC1)c1ccccc1` is 18.3%.
For `COc1ccc(/C=C2\CN(C)C[C@]3(C2=O)[C@H](c2ccc(OC)cc2)CN(C)[C@]32C(=O)Nc3ccccc32)cc1`, the inhibition at 10 µM turned out to be 79.3%.
For the molecule `[3H]N1C(=O)[C@@]2(c3ccccc31)N(C)C[C@@H](c1ccc(Cl)cc1)[C@@]21Cc2ccccc2C1=O`, the inhibition at 10 µM came out at 63.4%.
`Cn1c(S)n[n+]2c(N)c(C#N)c(-c3ccc(N4CCOCC4)cc3)c(C#N)c12`: the inhibition at 10 µM was determined as 11.9%.
Regarding `[3H]N1C(=O)[C@@]2(c3ccccc31)N(C)C[C@@H](c1ccc(OC)cc1)[C@@]21Cc2ccccc2C1=O`, the inhibition at 10 µM was determined as 33.2%.
The value for `O=C(Nc1ccc(Cl)cc1)/C(=C/c1ccccc1OCCOc1ccccc1/C=C(\NC(=O)c1ccccc1)C(=O)Nc1ccc(Cl)cc1)NC(=O)c1ccccc1` was 6.03%; that for `Cc1ccc(NC(=O)c2c(-c3ccc(Cl)cc3)cc(-c3ccccc3)nc2N2CCCCC2)cc1` was 24%; that for `O=C(N/C(=C\c1ccccc1OCCOc1ccccc1/C=C(\NC(=O)c1ccccc1)C(=O)N1CCOCC1)C(=O)N1CCOCC1)c1ccccc1` was 9.15%.
Take `COc1ccc(Nc2nc(-c3ccccc3)cc(-c3ccc(Cl)cc3)c2C(=O)Nc2ccccc2)cc1`: the inhibition at 10 µM is 30%.
The value for `O=C1c2ccccc2SCC[C@@]12[C@H](c1cccs1)C(c1ccccc1)=NN2c1cccc(Cl)c1` was 29.8%.

(Values after ChEMBL document CHEMBL1287652, “QSAR modeling, synthesis and bioassay of diverse leukemia RPMI-8226 cell line active agents” (2010).)
